ChEMBL document CHEMBL1212767, “In vitro and in vivo activities of 1-hydroxy-2-alkyl-4(1H)quinolone derivatives against Toxoplasma gondii” (Antimicrob Agents Chemother, 2010)
The source made the active and inactive calls. The calls are words filed in the database; no cut-off is given here.

Tests used:
Toxoplasma gondii [1] = experiment: (§1) Antimicrobial activity against Toxoplasma gondii type 2 ME49 strain orally infected in ip dosed IRF-8 deficient mouse brain assessed as decrease in inflammatory foci administered for 5 days after 3 days post 28 day 400 mg/dl sulfadiazine dosing by quantitative PCR analysis; type: functional, organism-based
Summary of the method: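 Same ME49 chronic model: sulfadiazine 400 mg/dl for 28 days, then daily drug for 5 days starting 3 days after withdrawal, four mice per group, repeated three times. Brain inflammatory foci were graded as mean inflammatory scores using a previously described scoring method.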

Toxoplasma gondii [2] = experiment: Antimicrobial activity against GFP-expressing Toxoplasma gondii type 1 RH strain ip infected in NMRI mouse assessed as decrease in parasite DNA level in lungs at 32 mg/kg, ip administered 3 days postinfection for 5 days by quantitative PCR analysis; type: functional, organism-based; design: dose 32 mg/kg
Summary of the method: (§2)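 Same i.p.-infected NMRI model and dosing regimen; liver and lung collected on day 8. Parasite DNA was quantified by qPCR targeting the T. gondii cryptic gene, using 250 ng total DNA, 2 mM MgCl2, 1 μM each primer and 0.2 μM each hybridization probe. Cycling: 50 cycles of 95°C, 52°C and 72°C. Standard curve of 250 to 2.5 pg parasite DNA run each time; crossing points by second-derivative method.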

Toxoplasma gondii [3] = experiment: Antimicrobial activity against GFP-expressing Toxoplasma gondii type 1 RH strain ip infected in NMRI mouse assessed as decrease in parasite DNA level in liver at 32 mg/kg, ip administered 3 days postinfection for 5 days by quantitative PCR analysis; type: functional, organism-based; design: dose 32 mg/kg; summary of the method: as §2
Toxoplasma gondii [4] = experiment: as §1, with “Toxoplasma DNA level measured per 250 ng total DNA” for “inflammatory foci”, “analysis (Rbv = 134 +/- 226.1 pg DNA)” for “analysis”; type: functional
Summary of the method: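 Chronic model: mice infected with ME49; sulfadiazine 400 mg/dl given from day 2 for 28 days to allow cyst formation. Three days after withdrawal, mice received drug daily for 5 days, in groups of four, repeated three times. On day 39, brain parasite load was measured by qPCR as pg T. gondii DNA per 250 ng total DNA.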

Toxoplasma gondii [5] = experiment: Antimicrobial activity against Toxoplasma gondii type 1 RH strain infected in human foreskin fibroblasts monolayer assessed as inhibition of parasite replication after 24 hrs by phase-contrast microscopy; type: functional, organism-based
Toxoplasma gondii [6] = experiment: Antimicrobial activity against Toxoplasma gondii type 1 RH strain infected in human foreskin fibroblasts monolayer assessed as inhibition of parasite replication at 1 uM after 24 hrs by phase-contrast microscopy; type: functional
Summary of the method: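 Confluent human foreskin fibroblast monolayers infected with RH tachyzoites, then exposed to compound (top concentration 1 μM) or DMSO control for 24 h. Read-out was the average number of parasites per vacuole-type count, relative to control.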

Toxoplasma gondii [7] = experiment: Antimicrobial activity against GFP-expressing Toxoplasma gondii type 1 RH strain ip infected in NMRI mouse assessed as decrease in infected peritoneal cells in peritoneal cavity lavage at 32 mg/kg, ip administered 3 days postinfection for 5 days; type: functional, organism-based; design: dose 32 mg/kg
Summary of the method: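 Female NMRI mice infected i.p. with GFP-expressing RH tachyzoites. From day 3 post-infection, drug was given i.p. at 32 mg/kg/day for 5 days. Vehicle was ethanol-DMSO (1:1), sonicated at 70°C, then diluted with an equal volume of PBS. Vehicle-treated mice served as controls. On day 8, peritoneal lavage cells were fixed in 3.7% formaldehyde, and the percentage of GFP-infected cells was measured by flow cytometry. Data pooled from three experiments.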

Structure (SMILES) | Activity (Toxoplasma gondii [1]) | Activity (Toxoplasma gondii [2]) | Activity (Toxoplasma gondii [3]) | Activity (Toxoplasma gondii [4]) [pg] | inhibition (Toxoplasma gondii [5]) | inhibition at 1 µM (Toxoplasma gondii [6]) [%] | IC50 (Toxoplasma gondii [5]) [nM] | Activity (Toxoplasma gondii [7])
O=C1C(O)=C([C@H]2CC[C@H](c3ccc(Cl)cc3)CC2)C(=O)c2ccccc21 [ATOVAQUONE] | Active | Active | Active | 0.8 | – | – | – | –
CCCCCCCCCCCCc1cc(=O)c2cc(OCCN(C)C)ccc2n1O | – | – | – | – | inactive | – | – | –
CCCCCCCCCCCCc1c(C)n(O)c2ccc(OCCN(C)C)cc2c1=O | – | – | – | – | – | 38 | – | –
CCCCCCCCCCCCc1c(C)n(O)c2ccccc2c1=O | Active | Active | Active | 6.7 | – | – | 0.8 | Active
CCCCCCCCCCCCc1cc(=O)c2ccccc2n1O | – | – | Active | – | – | – | 4.2 | Active
CCCCCCCCCCCCc1c(C)c(=O)c2ccccc2n1O [COMPOUND A] | Active | – | Active | – | – | – | 0.4 | Active
